pIC50: −log10 of the molar value.
Target: T1, Proto-oncogene tyrosine-protein kinase Src (Homo sapiens, UniProt P12931)
Experiment: Inhibition of Src Kinase at 0.1 mM ATP
Procedure, shortened: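 Compound is preincubated 10 min at 30 °C, then the reaction is started with ATP (100 μM final) and run 1 h at 30 °C. It is stopped with EDTA and read by ELISA for tyrosine phosphorylation. Compounds are run in duplicate; values are the mean of at least two determinations.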

T1 sequence (P12931 2-536 limits assumed): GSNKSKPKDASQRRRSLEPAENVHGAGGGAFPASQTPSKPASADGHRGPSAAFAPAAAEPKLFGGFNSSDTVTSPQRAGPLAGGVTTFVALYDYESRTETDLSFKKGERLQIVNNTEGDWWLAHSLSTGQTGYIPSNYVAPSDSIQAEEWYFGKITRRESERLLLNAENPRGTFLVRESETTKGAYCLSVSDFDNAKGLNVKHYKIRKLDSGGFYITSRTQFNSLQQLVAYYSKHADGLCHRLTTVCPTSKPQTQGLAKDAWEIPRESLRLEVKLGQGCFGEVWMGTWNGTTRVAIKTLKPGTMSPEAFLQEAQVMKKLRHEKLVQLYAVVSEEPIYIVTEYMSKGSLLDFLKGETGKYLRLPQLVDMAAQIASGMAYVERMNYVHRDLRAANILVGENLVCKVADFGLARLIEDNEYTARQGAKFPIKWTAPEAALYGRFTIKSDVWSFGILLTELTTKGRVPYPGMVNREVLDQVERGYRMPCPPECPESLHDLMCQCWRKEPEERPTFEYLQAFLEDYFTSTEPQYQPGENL

| SMILES | pIC50 |
| --- | --- |
| COc1cc2ncc(C#N)c(Nc3ccc(Cl)cc3Cl)c2cc1OC | 7.64 |

Target: T1, Proto-oncogene tyrosine-protein kinase Src
Experiment: Inhibition of Src Kinase at 1 mM ATP
Procedure, shortened: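 Src ELISA kinase assay with Src (3 units/reaction) and cdc2 substrate peptide in Tris-HCl pH 7.5 buffer with MgCl₂, EGTA and vanadate. After a 10 min, 30 °C preincubation with compound, the reaction is started with ATP raised to 1 mM and run 1 h at 30 °C. It is stopped with EDTA and phosphotyrosine is detected by ELISA.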

| SMILES | pIC50 |
| --- | --- |
| COc1cc2ncc(C#N)c(Nc3ccc(Cl)cc3Cl)c2cc1OC | 6.89 |

Target: T1, Proto-oncogene tyrosine-protein kinase Src
Experiment: Inhibition of Src Kinase at 5 mM ATP
Procedure, shortened: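 Same Src ELISA format: enzyme at 3 units/reaction, cdc2 peptide substrate, Tris-HCl pH 7.5/MgCl₂/EGTA/Na₃VO₄ buffer, and 10 min compound preincubation at 30 °C. ATP is raised to 5 mM to start the reaction, which runs 1 h at 30 °C. It is quenched with EDTA and phosphorylation is read by ELISA.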

| SMILES | pIC50 |
| --- | --- |
| COc1cc2ncc(C#N)c(Nc3ccc(Cl)cc3Cl)c2cc1OC | 6.57 |

Target: T1, Proto-oncogene tyrosine-protein kinase Src
Experiment: Inhibitory activity against human c-Src Kinase was measured using ELISA assay
Procedure, shortened: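 Src (3 units/reaction) and cdc2 substrate peptide were preincubated with compound for 10 min at 30 °C in 50 mM Tris-HCl pH 7.5, 10 mM MgCl2, 0.1 mM EGTA and 0.5 mM Na3VO4. ATP was added to 100 μM final, the reaction ran 1 h at 30 °C, and EDTA stopped it. Phosphotyrosine was read by ELISA kit.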

| SMILES | pIC50 |
| --- | --- |
| COc1cc2ncnc(Nc3ccc(Cl)cc3Cl)c2cc1OC | 6.60 |
| COc1cc2c(Nc3ccc(Cl)cc3Cl)c(C#N)cnc2cc1OCCCN1CCN(C)CC1 | 8.06 |
| COc1ccc2c(Nc3ccc(Cl)cc3Cl)c(C#N)cnc2c1 | 6.70 |
| COc1cc2ncc(C#N)c(Nc3ccc(Cl)cc3Cl)c2cc1OC | 7.52 |
| COc1cc2ncc(C#N)c(Nc3ccc(Cl)cc3)c2cc1OC | 7.28 |
| CCOc1cc2ncc(C#N)c(Nc3ccc(Cl)cc3Cl)c2cc1OCC | 7.96 |
| COc1cc2ncc(C#N)c(Nc3ccccc3Cl)c2cc1OC | 7.02 |
| COc1cc2ncc(C#N)c(Nc3ccc(Cl)c(Cl)c3)c2cc1OC | 7.24 |
| COc1cc2ncc(C#N)c(Nc3ccc(Cl)cc3Cl)c2cc1OCCCN1CCOCC1 | 6.66 |
| COc1cc2ncc(C=O)c(Nc3ccc(Cl)cc3Cl)c2cc1OC | 6.60 |
| COc1cc2ncc(C#N)c(Sc3ccc(Cl)cc3Cl)c2cc1OC | 5.66 |
| COc1cc2ncc(C#N)c(Nc3ccc(Cl)cc3F)c2cc1OC | 7.28 |
| COc1cc2ncc(C#N)c(Nc3ccc(Cl)cc3Br)c2cc1OC | 8.00 |
| COc1cc2ncc(C#N)c(Nc3ccc(I)cc3Cl)c2cc1OC | 7.02 |
| COc1cc2ncc(C#N)c(Nc3cc(Cl)ccc3Cl)c2cc1OC | 7.40 |
| COc1cc2nccc(Nc3ccc(Cl)cc3Cl)c2cc1OC | 7.08 |
| COc1cc2ncc(C#N)c(Nc3cc(Cl)cc(Cl)c3)c2cc1OC | 5.96 |
| COc1cc2c(Nc3ccc(Cl)cc3Cl)c(C#N)cnc2cc1OCCCN1CCC(O)CC1 | 8.46 |
| COc1cccc2ncc(C#N)c(Nc3ccc(Cl)cc3Cl)c12 | 5.92 |
| N#Cc1cnc2cc(OCCCN3CCOCC3)c(OCCCN3CCOCC3)cc2c1Nc1ccc(Cl)cc1Cl | 7.72 |
| COc1ccc2ncc(C#N)c(Nc3ccc(Cl)cc3Cl)c2c1 | 6.49 |
| COc1cc2ncc(C#N)c(Nc3ccc(Cl)cc3I)c2cc1OC | 8.21 |
| COc1cc2ncc(C#N)c(Nc3ccc(Br)cc3Cl)c2cc1OC | 7.82 |
| COc1cc2c(Nc3ccc(Cl)cc3Cl)c(C#N)cnc2cc1OCCCN1CCOCC1 | 8.42 |
| COc1cc2ncc(C#N)c(Nc3c(Cl)cccc3Cl)c2cc1OC | 7.21 |
| COc1cc2ncc(C#N)c(Nc3cccc(Cl)c3Cl)c2cc1OC | 7.05 |
| CCCCOc1cc2ncc(C#N)c(Nc3ccc(Cl)cc3Cl)c2cc1OCCCC | 6.80 |

Target: T1, Proto-oncogene tyrosine-protein kinase Src
Experiment: Inhibition of Src Kinase at 1 uM

| SMILES | inhibition |
| --- | --- |
| CCOC(=O)c1cnc2cc(OC)c(OC)cc2c1Nc1ccc(Cl)cc1Cl | < 20% |
| COc1cc2ncc(C#N)c(NC(=O)c3ccc(Cl)cc3Cl)c2cc1OC | < 20% |
| COc1cc2ncc(C(N)=O)c(Nc3ccc(Cl)cc3Cl)c2cc1OC | < 20% |
| N#Cc1cnc2ccccc2c1Nc1ccc(Cl)cc1Cl | < 20% |
| N#Cc1cnc2cc(O)c(O)cc2c1Nc1ccc(Cl)cc1Cl | < 20% |
| COc1cccc2c(Nc3ccc(Cl)cc3Cl)c(C#N)cnc12 | < 20% |
| COc1cc2ncc(C#N)c(N(C)c3ccc(Cl)cc3Cl)c2cc1OC | 32% |
| COc1cc2ncc(C#N)c(Oc3ccc(Cl)cc3Cl)c2cc1OC | 37% |
| COc1cc2ncc(C(=O)O)c(Nc3ccc(Cl)cc3Cl)c2cc1OC | < 20% |
| COc1cc(OC)c2c(Nc3ccc(Cl)cc3Cl)c(C#N)cnc2c1 | 52% |
| COc1cc2/c(=N/c3ccc(Cl)cc3Cl)c(C#N)cn(C)c2cc1OC | < 20% |
| COc1cc2ncc(C#N)c(NCc3ccc(Cl)cc3Cl)c2cc1OC | 24% |
| COc1cc2ncc(CO)c(Nc3ccc(Cl)cc3Cl)c2cc1OC | < 20% |

— ChEMBL document CHEMBL1134365, “Synthesis and Src kinase inhibitory activity of a series of 4-phenylamino-3-quinolinecarbonitriles” (J Med Chem, 2001)
